CHRM4 PAM = human M4 muscarinic receptor positive allosteric modulators, primary screen, CHO-K1 cells, Fluo-8 calcium fluorescence. Muscarinic acetylcholine receptor M4 (Homo sapiens), P08173. CHO-K1 hM4/Gqi5, ACh EC20; 0% = ACh EC20, 100% = maximal ACh. activation, % at 3 µM. 360,000 tested, 0.4% active;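 active = activation above its plate's cutoff, the mean activation of sample wells plus 3 SD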
M4 ag = human M4 muscarinic receptor agonists, primary screen, CHO-K1 cells, Fluo-8 calcium fluorescence. 360,000 tested, 0.14% active. activation, % at 3 µM. AID 624127, 2012. CHO-K1 hM4/Gqi5; vehicle 0%, full acetylcholine response 100%. Muscarinic acetylcholine receptor M4 (Homo sapiens), P08173;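 active = activation above the run mean over all test wells plus 3 SD, cut at about 32% in these data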;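 also: peak over basal fluorescence ratio per well then scaled between controls; 0% = DMSO wells and 100% = acetylcholine at EC100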
M4 antag = human M4 muscarinic receptor antagonists, primary screen, CHO cells, Fluo-8 calcium fluorescence; inhibition, % at 3 µM; Muscarinic acetylcholine receptor M4 (Homo sapiens), P08173; 360,000 tested, 0.73% active; CHO-hM4 cells, ACh EC80;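 active = inhibition above its plate's cutoff, the mean inhibition of sample wells plus 3 SD, cut at about 27% in these data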;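 also: 0% = acetylcholine EC80 with DMSO and 100% = DMSO without agonist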
OXTR ag = human OXTR agonists, primary screen, fluorescence, CHO-OTR cells, Fluo-8 calcium. Oxytocin receptor (Homo sapiens), P30559. activation, % at 3 µM. AID 2435, 2010. Fluo-8 calcium fluorescence; normalized: DMSO 0%, oxytocin 100%. 320,000 tested, 0.32% active;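 active = activation above the mean of all tested compounds plus 3 SD, cutoff set per screening run, cut at about 20% in these data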;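 also: peak over basal fluorescence ratio from a 100 s FLIPR kinetic read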
OXTR potentiator = human OXTR potentiators, primary screen, fluorescence, CHO-OTR cells, Fluo-8 calcium; Oxytocin receptor (Homo sapiens), P30559; activation, % at 3 µM; 320,000 tested, 0.061% active; Fluo-8 calcium fluorescence, potentiator mode; 0% = oxytocin EC15, 100% = EC100;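 active = activation above that plate's cutoff, the mean activation of tested compounds plus 3 SD, cut at about 6.6% in these data, passing the limit was not always enough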;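 also: 100% uses oxytocin at 75 nM as the full agonist control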
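Replication – single well per compound, singlicate · Assay system – CHO cell line stably expressing human OTR · Timing – 6 min pre-incubation, 100 s read · Measure – normalized max/min fluorescence ratio, % activation · Doses – 3.0 µM, one dose · Detection – Fluo-8 calcium dye fluorescence · Probe or stimulus – oxytocin near EC15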
V1R ag counter = agonists of human V1a receptor, primary screen, counter-screen for OXTR agonist project, fluorescence, CHO-V1R cells; Vasopressin V1a receptor (Homo sapiens), P37288; Fluo-8 calcium fluorescence, agonist mode; 0% DMSO, 100% 3 nM vasopressin; activation, % at 3 µM; 320,000 tested, 0.25% active; AID 2797, 2010;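 active = activation above the mean activation of all tested compounds plus 3 SD, per screening run, cut at about 20% in these data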;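 also: signal is peak over basal fluorescence ratio across a 100 second FLIPR read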
Target sequence (P37288 whole entry, looked up): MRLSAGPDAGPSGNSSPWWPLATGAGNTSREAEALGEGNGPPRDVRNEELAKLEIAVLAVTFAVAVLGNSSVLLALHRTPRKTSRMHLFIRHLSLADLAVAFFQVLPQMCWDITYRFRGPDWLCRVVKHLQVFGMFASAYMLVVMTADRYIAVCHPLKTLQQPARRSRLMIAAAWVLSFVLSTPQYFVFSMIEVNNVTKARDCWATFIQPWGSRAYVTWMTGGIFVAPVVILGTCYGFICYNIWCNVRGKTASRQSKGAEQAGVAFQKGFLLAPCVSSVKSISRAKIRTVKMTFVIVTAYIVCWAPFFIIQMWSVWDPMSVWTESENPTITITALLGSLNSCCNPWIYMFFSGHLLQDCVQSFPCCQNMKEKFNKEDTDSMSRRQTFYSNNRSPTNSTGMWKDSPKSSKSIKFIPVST
* hit, by the source's call; / = no result shown. Hits are enriched below; roughly 1.5% of the tested compounds scored in any of these assays.

SMILES | CHRM4 PAM | M4 ag | M4 antag | OXTR ag | OXTR potentiator | V1R ag counter
O=C(Nc1ccc(S(=O)(=O)N2CCOCC2)cc1)c1ccc(CN2CCc3ccccc3C2)cc1 | / | / | / | 18 | -33 | 13
CCC(C)Sc1cccc(-c2nc3ccc(Cl)cn3c2NCc2ccccc2)c1 (stereo unspecified) | 1 | 3 | 17 | -2 | -13 | 0
CC(=O)Nc1ccc(C(=O)N(C)c2ccccc2)cc1 | -1 | 0 | 5 | 1 | -2 | 1
CCCNS(=O)(=O)c1ccc(CCC(=O)Nc2cc(Cl)ccc2Oc2ccccc2)cc1 | -20 | 9 | 43* | / | / | /
FC(F)(F)c1cc(-c2cccs2)nc2ncnn12 | 2 | 1 | 7 | 0 | -4 | 0
CCOc1ccc(OCCC(=O)N(CCC(C)C)c2c(N)n(Cc3ccccc3)c(=O)[nH]c2=O)cc1 | 1 | 1 | -2 | -1 | -6 | 0
N#Cc1nc(-c2ccc(F)cc2)oc1N1CCN(C(=O)c2ccco2)CC1 | -2 | 1 | -12 | 0 | -4 | 0
Cc1cc(C)n(CC(=O)N2c3ccccc3Sc3ccc(C(F)(F)F)cc32)n1 | -13 | -1 | 0 | -2 | -8 | -1
Cc1csc(NC(=O)C(CC(C)C)NS(=O)(=O)c2ccc3c(c2)oc(=O)n3C)n1 (stereo unspecified) | -12 | 0 | 34* | 0 | -9 | 0
O=C(Cc1ccccc1)N1CCCC(c2nc(-c3ccc(S(=O)(=O)N4CCCC4)cc3)no2)C1 (stereo unspecified) | -3 | 0 | 3 | 5 | -14 | 5
Cc1nc2ccccc2n1CC(=O)NCCN1CCOCC1 | 28 | 1 | 32* | 0 | -4 | 1
COc1ccc(C)cc1N/C(N)=N/c1nc(C)cc(C)n1 | -10 | 3 | 3 | 2 | 0 | 2
CCOc1ccccc1N(CC(=O)NCCSc1ccccn1)S(=O)(=O)c1ccccc1 | 13 | 32* | 11 | 3 | -7 | 1
CNC(=S)N/N=C(\C)c1ccc(C)c(C)c1 | -1 | -1 | 27* | -2 | -11 | -1
COc1ccc(S(=O)(=O)Nc2nnc(CC(C)C)s2)cc1 | 6 | 2 | -1 | 0 | 0 | 1
O=C(NC1CCCC1)C(c1ccco1)N1CCC(O)(c2ccc(Cl)cc2)CC1 (stereo unspecified) | -8 | 4 | -5 | / | / | /
COc1ccc(CN2C(=O)C(CC(=O)NCc3cccs3)CC(C(=O)N3CCOCC3)=C2C)cc1 (stereo unspecified) | 4 | 0 | 0 | / | / | /
CC1CCCCN1CC(=O)Nc1ccc(Oc2ccccc2)cc1 (stereo unspecified) | -15 | 2 | 57* | 0 | 0 | 0
COc1ccc(NC(=O)N(C)C[C@@H]2OCc3cn(nn3)CCCC(=O)N([C@H](C)CO)C[C@H]2C)cc1 | 4 | 0 | -1 | / | / | /
CN1CCN(C2=Nc3ccccc3Oc3ccc(Cl)cc32)CC1 | -16 | 1 | 37* | 0 | -9 | 0
O=C(COC(=O)/C=C/c1ccccc1)NC(=O)NCc1ccccc1 | 8 | 0 | -13 | 0 | -3 | 1
CCN(CC)CC#CC(OC)(c1ccccc1)c1ccccc1 | -27 | -2 | 57* | -3 | -3 | 0
Cc1c(CN2CCC(CO)(Cc3ccccc3)CC2)c2ccccc2n1C | -11 | 5 | 4 | 5 | -10 | 4
C=CCN(CC=C)C(=O)Nc1ccc2nc(C)sc2c1 | 21* | 3 | -7 | 0 | -13 | 0
COc1cc(Cn2c3ccc(NC(=O)CC(C)C(F)(F)F)cc3c(=O)n2C)ccc1F (stereo unspecified) | 2 | 10 | -15 | / | / | /
O=C(C[C@H]1CC[C@H](NC(=O)Nc2ccccc2F)[C@@H](CO)O1)NCc1ccc(-c2ccccc2)cc1 | 0 | 2 | -3 | / | / | /
CC(C)C1S/C(=N/N=C/c2ccco2)NC1=O (stereo unspecified) | 2 | 2 | 30* | 0 | -5 | 2
CCCCn1cnc2c(cnn2-c2ccc(F)cc2)c1=O | -5 | 1 | 37* | 1 | -11 | 2
